Reference: publication PMC9090800 (RSC Advances, 2018)
Converted amounts (≈) assume the structure as drawn.

Key:
Hemolytic assay = format: cell-based; settings: human, human red blood cells (erythrocyte suspension in PBS)
Procedure, shortened: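 Fresh human blood was collected in EDTA and spun 10 min at 2000 rpm. Erythrocytes were washed three times in PBS and made to a 10% (v/v) suspension, then diluted 1:10. Equal volumes of cells and test compound dilution series in PBS were incubated in triplicate for 1 h at 37 °C and re-centrifuged. Supernatant A450 was expressed relative to buffer (0%) and 1% Triton X-100 (100% lysis). Fluconazole was the reference.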

[1] = system: human embryonic kidney (HEK-293) cells; test: Cytotoxicity by MTT assay; format: cell-based; settings: HEK-293, 100 μg mL^−1, 24 h
Procedure, shortened: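 HEK-293 cells grown as monolayers in DMEM with 10% FBS, penicillin and streptomycin, 37 °C, 5% CO2, at most 30 passages. Seeded at about 8 × 10^3 cells per well, 24 h before dosing. Test compound (DMSO stock diluted in PBS) given at 10–200 μg mL−1 for 24 h at 37 °C. Serum-free medium, then MTT (5 mg mL−1 in PBS), 4 h. Formazan dissolved in DMSO, A570 read. Triplicate; viability relative to untreated cells.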

C. albicans (ATCC 90028) = test: In vitro anticandidal activity, broth dilution; format: cell-based; settings: Candida albicans, ATCC90028, 24 h, read-out: IC50 ± S.D, C. albicans
Procedure, shortened: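 Broth dilution followed the NCCLS protocol. Test compound in DMSO was diluted in PBS, then tested at 1000 to 7.8 μg mL−1 in SD broth with about 2.5 × 10^3 cells per mL in 96-well plates. Plates were shaken 24 h at 30 °C, 150 rpm, and read at OD580. IC50 was the concentration halving absorbance versus untreated cells, taken from a log10 concentration versus % inhibition plot. Triplicates were run on separate occasions, with fluconazole as positive control.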

C. tropicalis (ATCC 750) = test: In vitro anticandidal activity, broth dilution; format: cell-based, Candida tropicalis; settings: ATCC 750, 24 h, OD 580 nm
C. albicans = test: Growth curve studies; format: cell-based, Candida albicans
Procedure, shortened: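 C. albicans revived on SD agar and pre-grown 16 h at 30 °C in SD broth. About 2 × 10^3 cells per mL were inoculated into 50 mL SD medium containing test compound at 2MIC, MIC or MIC/2, then shaken at 30 °C, 160 rpm. Fluconazole at 31.25 μg mL−1 and untreated cells served as controls. OD600 was read on 1 mL aliquots every 2 h from 0 to 24 h.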

[2] = system: ergosterol content in C. albicans ATCC 90028; test: Sterol estimation assay; format: cell-based, Candida albicans; settings: vs untreated cells

IC50 (C. albicans (ATCC 90028)) | IC50 ± S.D, C. tropicalis (C. tropicalis (ATCC 750)) | SMILES | hemolysis at 1 h, 1000 μg mL^−1 (Hemolytic assay) | cell viability (MTT) [1] | growth of Candida cells (C. albicans; 2MIC and MIC, 24 h) | nature of inhibition (C. albicans; no significant growth after 24 h at higher concentrations) | time after which growth was observed (C. albicans; sub-MIC (MIC/2), standard C. albicans strain) | decrease in ergosterol content ([2]; 2MIC (500 μg mL^−1)) | decrease in ergosterol content ([2]; MIC (250 μg mL^−1)) | decrease in ergosterol content ([2]; MIC/2 (125 μg mL^−1))
65.6 ± 3.2 µg/mL (≈ 160 µM) | 28.2 ± 2.2 µg/mL (≈ 68.8 µM) | CCOC(=O)c1nc2ccccc2c(=O)n1Cc1cn(-c2cccc(Cl)c2)nn1 [Compound 5g, Ethyl 3-((1-(3-chlorophenyl)-1H-1,2,3-triazol-4-yl)methyl)-4-oxo-3,4-dihydroquinazoline-2-carboxylate] | < 20% | no significant decrease in cell viability | – | – | – | – | – | –
14.6 ± 2.1 µg/mL (≈ 37.5 µM) | – | CCOC(=O)c1nc2ccccc2c(=O)n1Cc1cn(-c2ccc(C)cc2)nn1 [Compound 5n, Ethyl 4-oxo-3-((1-p-tolyl-1H-1,2,3-triazol-4-yl)methyl)-3,4-dihydroquinazoline-2-carboxylate] | 41.2% | no significant decrease in cell viability | did not show any significant growth | fungicidal | 7 h | 57% | 55% | 48%
87 ± 4 µg/mL (≈ 241 µM) | – | Cc1ccc(-n2cc(Cn3c(C(=O)O)nc4ccccc4c3=O)nn2)cc1 [Compound 6n, 4-Oxo-3-((1-p-tolyl-1H-1,2,3-triazol-4-yl)methyl)-3,4-dihydroquinazoline-2-carboxylic acid] | < 20% | no significant decrease in cell viability | – | – | – | – | – | –
